Here are results for 23 compounds from ChEMBL document CHEMBL1141396, “Synthesis and mixed lineage kinase activity of pyrrolocarbazole and isoindolone analogs of (+)K-252a” (J Med Chem, 2007).

What is called inhibition is the percentage by which the read-out fell short of the control. The term IC50 denotes the concentration that gives 50% inhibition. Higher therefore signals weaker potency. A word on the Inhibition: it is how much of the control response was suppressed. A low value points to little suppression.

Molecules are shown by their SMILES. Activity calls are given as the source filed them. The rule behind the calls is not given here.

Assay [1] addresses Fibroblast growth factor receptor 1 (Homo sapiens) (UniProt P11362). Put plainly: Inhibition of FGFR1 at 1 uM.
In assay [2] the target is Insulin receptor (Homo sapiens) (UniProt P06213). Put plainly: Inhibition of IRKbeta at 1 uM.
Chain of Insulin receptor (Homo sapiens) (P06213 28-758 limits assumed): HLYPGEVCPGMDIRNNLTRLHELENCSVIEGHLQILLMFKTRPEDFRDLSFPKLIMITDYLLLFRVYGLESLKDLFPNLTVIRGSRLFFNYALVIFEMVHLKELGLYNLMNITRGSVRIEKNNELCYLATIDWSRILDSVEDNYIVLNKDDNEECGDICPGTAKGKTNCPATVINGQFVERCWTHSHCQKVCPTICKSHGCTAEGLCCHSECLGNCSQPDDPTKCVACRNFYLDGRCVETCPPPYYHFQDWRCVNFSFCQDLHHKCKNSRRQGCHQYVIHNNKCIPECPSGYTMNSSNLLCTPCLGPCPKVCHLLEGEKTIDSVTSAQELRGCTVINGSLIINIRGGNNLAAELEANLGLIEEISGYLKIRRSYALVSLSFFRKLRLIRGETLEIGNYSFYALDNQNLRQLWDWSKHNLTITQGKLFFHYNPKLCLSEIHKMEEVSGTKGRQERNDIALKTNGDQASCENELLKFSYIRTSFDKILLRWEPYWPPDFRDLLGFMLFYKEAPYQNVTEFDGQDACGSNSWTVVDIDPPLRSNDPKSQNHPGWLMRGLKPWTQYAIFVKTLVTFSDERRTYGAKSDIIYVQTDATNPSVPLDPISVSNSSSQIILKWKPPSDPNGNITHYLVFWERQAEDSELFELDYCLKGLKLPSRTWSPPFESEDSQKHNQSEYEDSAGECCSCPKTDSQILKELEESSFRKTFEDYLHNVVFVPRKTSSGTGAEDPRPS
Chain of Insulin receptor (Homo sapiens) (P06213 763-1382 limits assumed): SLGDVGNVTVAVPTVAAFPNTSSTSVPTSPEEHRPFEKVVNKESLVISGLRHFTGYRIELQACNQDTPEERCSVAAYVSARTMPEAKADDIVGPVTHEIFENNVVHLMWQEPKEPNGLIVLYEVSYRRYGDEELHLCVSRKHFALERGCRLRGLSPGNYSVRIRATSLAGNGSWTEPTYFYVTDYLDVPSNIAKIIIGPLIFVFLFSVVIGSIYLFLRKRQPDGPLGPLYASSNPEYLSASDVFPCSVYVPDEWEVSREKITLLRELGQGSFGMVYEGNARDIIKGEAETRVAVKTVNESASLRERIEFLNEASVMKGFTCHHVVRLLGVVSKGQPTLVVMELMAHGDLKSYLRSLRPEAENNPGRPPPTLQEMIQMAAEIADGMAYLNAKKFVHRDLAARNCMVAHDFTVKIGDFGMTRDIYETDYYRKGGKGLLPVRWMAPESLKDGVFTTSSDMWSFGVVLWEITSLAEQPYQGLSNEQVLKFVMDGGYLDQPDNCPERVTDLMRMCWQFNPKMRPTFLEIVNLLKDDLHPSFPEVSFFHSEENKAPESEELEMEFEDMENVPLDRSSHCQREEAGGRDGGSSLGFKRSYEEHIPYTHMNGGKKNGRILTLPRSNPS
In assay [3] the target is Protein kinase C (PKC). Put plainly: Inhibition of PKC. The format is protein assay, Homo sapiens.
Assay [4] has as its target T1, Choline O-acetyltransferase (Rattus norvegicus) (UniProt P32738).
T1 sequence (whole entry): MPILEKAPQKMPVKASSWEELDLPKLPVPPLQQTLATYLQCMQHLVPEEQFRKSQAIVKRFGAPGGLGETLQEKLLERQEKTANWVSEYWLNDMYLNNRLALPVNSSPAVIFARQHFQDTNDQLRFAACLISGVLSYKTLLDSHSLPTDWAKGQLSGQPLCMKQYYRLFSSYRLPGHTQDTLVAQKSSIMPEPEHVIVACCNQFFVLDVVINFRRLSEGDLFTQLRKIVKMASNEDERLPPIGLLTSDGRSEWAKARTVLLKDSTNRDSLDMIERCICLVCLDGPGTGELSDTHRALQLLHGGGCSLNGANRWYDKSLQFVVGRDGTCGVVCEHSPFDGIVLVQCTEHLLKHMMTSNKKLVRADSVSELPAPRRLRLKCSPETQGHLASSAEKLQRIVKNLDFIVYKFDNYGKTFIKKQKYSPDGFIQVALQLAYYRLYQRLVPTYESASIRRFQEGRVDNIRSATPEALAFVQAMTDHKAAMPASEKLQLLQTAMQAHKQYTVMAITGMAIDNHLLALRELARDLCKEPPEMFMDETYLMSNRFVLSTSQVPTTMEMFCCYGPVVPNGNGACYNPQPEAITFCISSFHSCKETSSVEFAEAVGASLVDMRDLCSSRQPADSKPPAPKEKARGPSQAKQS
Description: Enhancement of choline acetyltransferase activity in embryonic rat spinal cord at 300 nM. The method, boiled down:
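Embryonic rat spinal cord cultures; compounds at 300 nM, ChAT activity measured after 2 days in culture, expressed as percent of basal (100%). K-252a run as internal control. Mean ± standard deviation of three independent experiments.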

The target of assay [5] is High affinity nerve growth factor receptor (Homo sapiens, UniProt P04629). Description: Inhibition of TrkA.
Chain of High affinity nerve growth factor receptor (P04629 whole entry): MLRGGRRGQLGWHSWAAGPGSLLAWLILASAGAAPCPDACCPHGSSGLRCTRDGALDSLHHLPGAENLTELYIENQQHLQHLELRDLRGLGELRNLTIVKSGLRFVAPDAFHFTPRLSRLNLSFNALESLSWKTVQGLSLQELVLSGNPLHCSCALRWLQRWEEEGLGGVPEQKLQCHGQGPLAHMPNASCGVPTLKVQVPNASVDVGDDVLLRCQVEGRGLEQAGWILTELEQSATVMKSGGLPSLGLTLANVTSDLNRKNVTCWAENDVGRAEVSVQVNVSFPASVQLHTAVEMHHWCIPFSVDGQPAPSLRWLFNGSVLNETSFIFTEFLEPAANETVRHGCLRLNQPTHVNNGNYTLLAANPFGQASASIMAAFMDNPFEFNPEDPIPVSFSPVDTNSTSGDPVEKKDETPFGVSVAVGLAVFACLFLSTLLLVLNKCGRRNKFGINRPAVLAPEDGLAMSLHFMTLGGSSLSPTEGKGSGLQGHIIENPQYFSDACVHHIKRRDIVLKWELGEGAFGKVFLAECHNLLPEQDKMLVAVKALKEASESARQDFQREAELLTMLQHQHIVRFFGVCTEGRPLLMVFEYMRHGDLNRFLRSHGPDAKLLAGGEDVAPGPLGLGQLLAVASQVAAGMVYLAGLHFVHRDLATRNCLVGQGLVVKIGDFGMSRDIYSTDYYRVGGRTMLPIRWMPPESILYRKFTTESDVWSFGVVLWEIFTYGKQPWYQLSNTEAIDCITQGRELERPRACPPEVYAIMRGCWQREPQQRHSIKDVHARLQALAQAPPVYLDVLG
For assay [6], the target named is Mitogen-activated protein kinase kinase kinase 10 (Homo sapiens, UniProt Q02779). Put plainly: Inhibition of GST-MLK2.
The target of assay [7] is Vascular endothelial growth factor receptor 2 (Homo sapiens, UniProt P35968). Description: Inhibition of VEGFR2.
Chain of Vascular endothelial growth factor receptor 2 (P35968 whole entry): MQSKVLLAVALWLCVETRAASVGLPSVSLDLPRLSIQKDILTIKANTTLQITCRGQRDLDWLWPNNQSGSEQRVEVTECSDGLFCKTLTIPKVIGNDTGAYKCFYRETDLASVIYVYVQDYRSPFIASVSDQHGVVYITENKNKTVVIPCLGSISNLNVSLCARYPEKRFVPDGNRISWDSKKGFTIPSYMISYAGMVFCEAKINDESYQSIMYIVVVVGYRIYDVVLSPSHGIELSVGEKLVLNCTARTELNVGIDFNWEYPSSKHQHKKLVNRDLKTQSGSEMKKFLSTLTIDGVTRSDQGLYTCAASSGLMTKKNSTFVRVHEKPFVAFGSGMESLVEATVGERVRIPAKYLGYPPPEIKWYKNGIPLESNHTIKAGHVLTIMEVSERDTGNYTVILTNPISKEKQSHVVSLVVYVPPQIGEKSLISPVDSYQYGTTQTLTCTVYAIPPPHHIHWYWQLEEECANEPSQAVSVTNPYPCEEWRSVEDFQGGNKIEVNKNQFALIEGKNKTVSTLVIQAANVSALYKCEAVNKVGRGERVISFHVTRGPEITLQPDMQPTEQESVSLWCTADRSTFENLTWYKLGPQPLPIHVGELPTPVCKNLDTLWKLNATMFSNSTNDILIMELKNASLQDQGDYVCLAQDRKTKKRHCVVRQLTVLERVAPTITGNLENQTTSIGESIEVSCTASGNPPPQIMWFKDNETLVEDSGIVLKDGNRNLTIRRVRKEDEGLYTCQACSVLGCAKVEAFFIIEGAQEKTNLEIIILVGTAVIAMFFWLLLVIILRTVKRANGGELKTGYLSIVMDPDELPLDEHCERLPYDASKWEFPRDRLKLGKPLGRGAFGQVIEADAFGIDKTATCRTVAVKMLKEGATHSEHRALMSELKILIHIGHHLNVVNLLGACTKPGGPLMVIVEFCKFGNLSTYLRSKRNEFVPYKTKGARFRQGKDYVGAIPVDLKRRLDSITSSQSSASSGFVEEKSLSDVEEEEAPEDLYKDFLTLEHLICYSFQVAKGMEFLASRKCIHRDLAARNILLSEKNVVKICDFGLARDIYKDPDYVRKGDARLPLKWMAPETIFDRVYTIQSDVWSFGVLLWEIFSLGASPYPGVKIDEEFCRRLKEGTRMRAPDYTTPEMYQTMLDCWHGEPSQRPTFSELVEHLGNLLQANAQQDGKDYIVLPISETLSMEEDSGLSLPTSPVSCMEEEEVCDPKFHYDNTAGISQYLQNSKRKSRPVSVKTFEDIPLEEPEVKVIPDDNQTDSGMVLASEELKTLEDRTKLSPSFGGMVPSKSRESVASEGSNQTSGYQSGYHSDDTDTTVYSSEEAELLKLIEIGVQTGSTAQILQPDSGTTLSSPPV
Assay [8] has as its target Cyclin-dependent kinase 1 (Homo sapiens) (UniProt P06493). Put plainly: Inhibition of CDK1 at 1 uM.
For assay [9], the target named is Platelet-derived growth factor receptor beta (Homo sapiens) (UniProt P09619). Put plainly: Inhibition of PDGFRbeta at 1 uM.
The target in assay [10] is T2, Mitogen-activated protein kinase kinase kinase 9 (Homo sapiens, UniProt P80192). Description: Inhibition of GST-MLK1 expressed in baculovirus.
Assay [11] addresses Mitogen-activated protein kinase kinase kinase 11 (Homo sapiens, UniProt Q16584). Description: Inhibition of GST-MLK3 expressed in baculovirus.
For assay [12], the target named is Angiopoietin-1 receptor (Homo sapiens) (UniProt Q02763). Put plainly: Inhibition of TIE2 at 1 uM.
Chain of Angiopoietin-1 receptor (Homo sapiens) (Q02763 whole entry): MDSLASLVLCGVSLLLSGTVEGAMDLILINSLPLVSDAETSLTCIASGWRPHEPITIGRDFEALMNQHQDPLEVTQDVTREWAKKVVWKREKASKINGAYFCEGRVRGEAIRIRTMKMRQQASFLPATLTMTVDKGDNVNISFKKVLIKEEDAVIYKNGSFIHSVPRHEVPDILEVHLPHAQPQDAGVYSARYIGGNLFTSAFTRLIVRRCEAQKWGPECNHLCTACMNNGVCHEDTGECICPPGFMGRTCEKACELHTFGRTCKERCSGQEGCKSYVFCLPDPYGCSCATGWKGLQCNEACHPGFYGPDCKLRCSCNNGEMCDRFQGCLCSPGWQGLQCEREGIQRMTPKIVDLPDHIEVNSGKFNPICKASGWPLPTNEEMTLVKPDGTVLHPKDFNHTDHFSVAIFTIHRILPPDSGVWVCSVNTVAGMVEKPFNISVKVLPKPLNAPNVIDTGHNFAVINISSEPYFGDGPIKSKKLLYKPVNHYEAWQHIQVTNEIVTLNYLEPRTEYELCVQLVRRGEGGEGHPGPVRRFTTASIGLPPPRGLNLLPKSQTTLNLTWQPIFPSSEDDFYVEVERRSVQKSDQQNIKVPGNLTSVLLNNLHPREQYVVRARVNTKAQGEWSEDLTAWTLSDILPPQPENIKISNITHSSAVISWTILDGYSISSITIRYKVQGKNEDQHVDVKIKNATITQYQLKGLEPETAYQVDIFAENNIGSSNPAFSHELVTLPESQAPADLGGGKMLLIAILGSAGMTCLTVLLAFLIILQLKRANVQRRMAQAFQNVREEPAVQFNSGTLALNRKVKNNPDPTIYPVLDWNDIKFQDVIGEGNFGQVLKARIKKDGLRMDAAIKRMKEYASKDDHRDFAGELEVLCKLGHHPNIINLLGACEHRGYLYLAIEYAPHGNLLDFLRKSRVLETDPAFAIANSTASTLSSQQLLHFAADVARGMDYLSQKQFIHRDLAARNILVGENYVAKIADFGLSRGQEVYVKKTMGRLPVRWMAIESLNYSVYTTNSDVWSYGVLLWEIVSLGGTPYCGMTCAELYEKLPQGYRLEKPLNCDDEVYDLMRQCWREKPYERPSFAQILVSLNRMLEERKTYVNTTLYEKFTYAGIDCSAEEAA
The target in assay [13] is Mitogen-activated protein kinase 8 (Homo sapiens) (UniProt P45983). Put plainly: Inhibition of JNK1 at 1 uM.
In assay [14] the target is T2, Mitogen-activated protein kinase kinase kinase 9. Put plainly: Inhibition of MKK4 phosphorylation in MLK1 transfected CHO cells at 1 uM after 1 hr. The format is functional, cell-based. The method, boiled down:
(§1)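 CHO cells transfected with MLK1 plus dominant-negative MKK4 cDNA. Compound exposure 1 h, tested up to 1 µM. Phospho-MKK4 read by ELISA.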

In assay [15] the target is Mitogen-activated protein kinase 14 (Homo sapiens) (UniProt Q16539). Put plainly: Inhibition of p38-alpha at 1 uM.
The target of assay [16] is Cyclin-dependent kinase 2 (Homo sapiens) (UniProt P24941). Put plainly: Inhibition of CDK2 at 1 uM.
Assay [17] deals with Epidermal growth factor receptor (Homo sapiens) (UniProt P00533). Put plainly: Inhibition of EGFR at 1 uM.
Assay [18] has as its target T2, Mitogen-activated protein kinase kinase kinase 9. Description: Inhibition of MKK4 phosphorylation in MLK1 transfected CHO cells after 1 hr. The assay is classed as functional, cell-based. The method, boiled down: as §1

Chain of Cyclin-dependent kinase 1 (Homo sapiens) (P06493 whole entry, looked up): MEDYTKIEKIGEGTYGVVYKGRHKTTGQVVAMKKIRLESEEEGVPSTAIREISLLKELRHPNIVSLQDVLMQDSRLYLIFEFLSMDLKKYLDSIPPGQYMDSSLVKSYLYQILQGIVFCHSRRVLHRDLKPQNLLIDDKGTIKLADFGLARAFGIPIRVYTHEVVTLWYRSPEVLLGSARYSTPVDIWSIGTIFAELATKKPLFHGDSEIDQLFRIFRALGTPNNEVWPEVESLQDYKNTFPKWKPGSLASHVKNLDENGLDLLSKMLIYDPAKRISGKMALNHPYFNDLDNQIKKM

Turning to `O=C1NCc2c1c1c3ccccc3sc1c1[nH]c3ccccc3c21`, the inhibition in [1], in assay [2], in assay [8], in [9], in [12] and in [13] was less than 30% in each case. Moreover, the inhibition in assay [15], in assay [16] and in assay [17] was less than 30% each time. In addition, the concentration for half-maximal inhibition (IC50) in assay [3] was greater than 1000 nM; in assay [5], 88 nM; in assay [6], 2090 nM; in assay [7] it was greater than 300 nM; in assay [10] it was 111 nM; in assay [11] it was 26 nM. Further, in assay [4], the Activity amounted to 138%. The Inhibition in assay [14] stood at 3%.

In assay [6], `COC(=O)[C@]1(O)C[C@@H]2O[C@@]1(C)n1c3ccccc3c3c4c(c5c6ccccc6n2c5c31)C(=O)NC4` yielded an IC50 of 45 nM.

Turning to `O=C1NCc2c1c1c3ccccc3[nH]c1c1[nH]c3ccccc3c21` [STAUROSPORINONE], the IC50 came out at 138 nM in assay [10] and 49 nM in [11].

Take `O=C1NC(=O)c2c1c1c(c3sc4ccccc4c23)Cc2ccccc2-1`: the IC50 in [10] and in assay [11] was greater than 300 nM each time.

Take `O=C1NC(=O)c2c1c1c3ccccc3sc1c1sc3ccccc3c21`: the IC50 in assay [10] and in [11] was greater than 300 nM each time.

Regarding `O=C1NCc2c1c1c3ccccc3[nH]c1c1oc3ccccc3c21`, the result in [4] was inactive. Further, the IC50 in assay [10] came to 308 nM; in [11], 270 nM.

Turning to `O=C1NC(=O)c2c1c1c3ccccc3ccc1c1[nH]c3ccccc3c21`, the half-maximal inhibitory concentration (IC50) in assay [10] and in assay [11] was 300 nM throughout.

Regarding `O=C1NCc2c3c(c4sc5ccccc5c4c21)Cc1ccccc1-3`, the half-inhibitory concentration (IC50) in assay [10] is 615 nM; in assay [11] it was 110 nM.

In the case of `O=C1NC(=O)c2c1c1c(c3[nH]c4ccccc4c23)CCc2ccccc2-1`, the inhibition in assay [1], in [2], in assay [8], in assay [9], in [12] and in assay [13] was less than 30% throughout. Moreover, the inhibition in assay [15], in [16] and in assay [17] was less than 30% each time. The IC50 in assay [18] was 90 nM; in [3], 83 nM; in [5], greater than 1000 nM; in assay [6] it was 339 nM; in assay [7], greater than 300 nM; in [10], 22 nM. The compound also displayed an IC50 in [11] of 12 nM. In assay [4], the Activity was found to be 178%.

`O=C1NCc2c1c1c3ccccc3oc1c1[nH]c3ccccc3c21`: the outcome in assay [4] was inactive. Further, the half-inhibitory concentration (IC50) is greater than 10000 nM in assay [10] and 1110 nM in [11].

Consider `O=C1NC(=O)c2c1c1c3ccccc3[nH]c1c1oc3ccccc3c21`, for which the result in assay [4] was inactive. Besides, the IC50 in [10] and in [11] was greater than 300 nM throughout.

Take `O=C1NC(=O)c2c1c1c(c3[nH]c4ccccc4c23)Cc2ccccc2-1`: the IC50 in assay [10] and in [11] was greater than 300 nM throughout.

Consider `O=C1NCc2c1c1c3ccccc3[nH]c1c1sc3ccccc3c21`, for which the results for the IC50 in [10] and in [11] were 1800 nM and 171 nM, respectively.

With `O=C1NCc2c1c1c(c3[nH]c4ccccc4c23)-c2ccccc2C1`, the result in assay [10] and in assay [11] was inactive.

For `O=C1NC(=O)c2c1c1c(c3c2-c2ccccc2C3)Cc2ccccc2-1`, the outcome in [4] was inactive. Besides, the IC50 in [10] and in assay [11] was greater than 300 nM each time.

Turning to `O=C1NCc2c3c(c4[nH]c5ccccc5c4c21)-c1ccccc1C3`, the outcome in assay [10] and in assay [11] was inactive.

With `O=C1NCc2c1c1c(c3[nH]c4ccccc4c23)Cc2ccccc2-1`, the inhibition in assay [1], in assay [2], in assay [8], in assay [9], in assay [12] and in assay [13] was less than 30% in each case. For the same compound, the inhibition in assay [15], in assay [16] and in assay [17] was less than 30% in each case. In addition, the IC50 in assay [3] is 1196 nM; in assay [6], 364 nM; in assay [10], 69 nM; in assay [11], 40 nM. Further, the Activity in [4] is 152%. Besides, the Inhibition in assay [14] came out at 19%.

Consider `O=C1NCc2c3c(c4[nH]c5ccccc5c4c21)Cc1ccccc1-3`, for which the inhibition in [1], in assay [2], in assay [8], in assay [9], in assay [12] and in assay [13] was less than 30% each time. The inhibition in assay [15], in [16] and in assay [17] was less than 30% each time. For the same compound, the IC50 in assay [3] is greater than 1000 nM; in [6] it was 2660 nM; in assay [10], 167 nM; in [11] it was 87 nM. In addition, the Activity in assay [4] worked out at 155%. In assay [14], this compound displayed an Inhibition of 22%.

Consider `O=C1NC(=O)c2c1c1c3ccccc3[nH]c1c1sc3ccccc3c21`, for which the concentration for half-maximal inhibition (IC50) in assay [10] was 68 nM; in [11] it was 58 nM.

Take `O=C1NCc2c1c1c3ccccc3sc1c1sc3ccccc3c21`: the result in assay [4] was inactive. Besides, the 50% inhibitory concentration (IC50) in [10] and in assay [11] was greater than 10000 nM throughout.

Consider `O=C1NCc2c1c1c(c3c2-c2ccccc2C3)Cc2ccccc2-1`, for which the IC50 in assay [10] amounted to 1410 nM; in assay [11], 277 nM.

On to `O=C1NCc2c1c1c(c3sc4ccccc4c23)Cc2ccccc2-1`, for which the results for the concentration for half-maximal inhibition (IC50) in assay [10] and in assay [11] were 482 nM and 157 nM, respectively.

On to `O=C1NCc2c3c(c4[nH]c5ccccc5c4c21)CCc1ccccc1-3`, for which the inhibition in assay [1], in [2], in assay [8], in assay [9], in assay [12] and in assay [13] was less than 30% each time. In addition, the inhibition in assay [15], in assay [16] and in assay [17] was less than 30% each time. Further, the IC50 in assay [18] was 274 nM; in assay [3] it was 205 nM; in [5] it was greater than 1000 nM; in assay [6], 3450 nM; in [7], greater than 300 nM; in assay [10] it was 46 nM. Also, half-maximal inhibition in assay [11] (IC50) required 22 nM. Further, in [4], the Activity is 171%.
